Test results reported in PubChem BioAssay AID623952 (Vanderbilt High Throughput Screening Facility, 2012).

Target: G protein-activated inward rectifier potassium channel 2 (Homo sapiens) + G protein-activated inward rectifier potassium channel 1 (Homo sapiens) (UniProt P48051+P48549)
Assay: GIRK1/2 channel opening, thallium influx – cell-based, minus mGlu8, HEK-293 hGIRK1/2, thallium flux, dose response (AID 623952)
Settings: HEK-293 hGIRK1/2, thallium flux FluoZin-2 fluorescence
Outline: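 Material: HEK-293 cells stably carrying hGIRK1/2; also added: bicarbonate thallium stimulus at pH 7.4, glutamate at EC20; schedule: dye loading ~60 min room temperature, compound 4 min pre-stimulus; measured by: FluoZin-2 fluorescence thallium flux; measure: post-thallium F/F0 slope minus vehicle, four-parameter logistic fit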

Chain of G protein-activated inward rectifier potassium channel 2 (Homo sapiens) + G protein-activated inward rectifier potassium channel 1 (Homo sapiens) (P48051 whole entry, looked up): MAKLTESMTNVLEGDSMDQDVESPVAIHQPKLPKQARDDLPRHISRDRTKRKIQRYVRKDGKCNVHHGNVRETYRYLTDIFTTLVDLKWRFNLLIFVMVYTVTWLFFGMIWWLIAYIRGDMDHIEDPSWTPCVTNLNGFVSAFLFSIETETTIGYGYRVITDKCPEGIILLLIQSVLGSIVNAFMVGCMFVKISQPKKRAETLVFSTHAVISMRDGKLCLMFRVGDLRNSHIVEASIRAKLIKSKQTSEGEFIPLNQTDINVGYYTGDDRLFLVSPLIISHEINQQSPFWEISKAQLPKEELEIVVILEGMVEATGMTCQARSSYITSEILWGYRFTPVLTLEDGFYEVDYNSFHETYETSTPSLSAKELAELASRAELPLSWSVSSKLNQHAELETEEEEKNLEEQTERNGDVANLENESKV
Chain of G protein-activated inward rectifier potassium channel 2 (Homo sapiens) + G protein-activated inward rectifier potassium channel 1 (Homo sapiens) (P48549 whole entry, looked up): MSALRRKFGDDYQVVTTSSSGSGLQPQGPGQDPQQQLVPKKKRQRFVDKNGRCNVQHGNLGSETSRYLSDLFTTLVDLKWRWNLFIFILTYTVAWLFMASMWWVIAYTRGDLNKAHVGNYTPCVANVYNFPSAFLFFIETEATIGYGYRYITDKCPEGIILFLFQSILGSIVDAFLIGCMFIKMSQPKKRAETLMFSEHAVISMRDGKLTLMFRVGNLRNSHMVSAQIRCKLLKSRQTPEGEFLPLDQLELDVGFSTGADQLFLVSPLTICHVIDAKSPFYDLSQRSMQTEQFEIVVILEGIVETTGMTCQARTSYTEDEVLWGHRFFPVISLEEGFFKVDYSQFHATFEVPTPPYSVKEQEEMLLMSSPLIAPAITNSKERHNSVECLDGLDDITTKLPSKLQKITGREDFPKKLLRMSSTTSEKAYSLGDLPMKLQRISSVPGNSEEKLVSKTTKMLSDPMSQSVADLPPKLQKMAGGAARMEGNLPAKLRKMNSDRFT

Row | Structure (SMILES) | EC50
1 | Cc1cc(NC(=O)Nc2ccccc2)n(-c2ccccc2)n1 | 1690 nM
2 | Cc1ccc(-c2nnn(CC(=O)NC3CC4CCC3C4)n2)cc1 (centres undefined) | 700 nM
3 | CCOc1ccccc1Nc1nnc(Cc2ccccc2Cl)c(=O)[nH]1 | 250 nM
4 | Cc1ccc(NC(=O)Cc2ccccc2Cl)cc1S(=O)(=O)N(C)C | 799 nM
